This is an account of results in ChEMBL document CHEMBL5154764, “Development of small molecules that work cooperatively with ciprofloxacin to clear salmonella biofilms in a chronic gallbladder carriage model” (Eur J Med Chem, 2022).

Assay [1] concerns Salmonella typhimurium. The assay is described as follows: Antibiofilm activity against Salmonella typhimurium ATCC 14028 assessed as inhibition of biofilm formation incubated for 24 hrs by crystal violet staining based spectrophotometry. It is filed as functional, organism-based, Salmonella enterica subsp. enterica serovar Typhimurium. The settings on record: Salmonella enterica, ATCC 14028, 24 h. An outline of the steps:
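LB overnight cultures (37 °C) set to OD600 0.8, diluted 1:100 into TSB diluted 1:20 in water. Compound at 0.2–100 μM or DMSO added at inoculation. Grown 24 h at 30 °C with nutation, washed, heat-fixed (60 °C, 1 h), stained with crystal violet, dye solubilized in acetic acid, read at 570 nm. IC50 from variable-slope fit of % biofilm vs log concentration. Mean ± SD of three biological replicates.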

For assay [2], the system named is Salmonella typhimurium. The assay is described as follows: Antibiofilm activity against Salmonella typhimurium ATCC 14028 assessed as biofilm dispersal effect incubated for 24 hrs by crystal violet staining based spectrophotometry. Format: functional, organism-based, Salmonella enterica subsp. enterica serovar Typhimurium. The settings on record: Salmonella enterica, ATCC 14028, 24 h. An outline of the steps:
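Biofilms grown 24 h at 30 °C with nutation in TSB diluted 1:20, from 1:100-diluted LB overnight cultures set to OD600 0.8. Crystal violet staining, acetic acid solubilization, 570 nm read-out. EC50 from variable-slope fit of % biofilm remaining vs log concentration. Mean ± SD of three biological replicates.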

Assay [3] deals with Salmonella typhimurium. The assay is described as follows: Antibacterial activity against Salmonella typhimurium ATCC 14028 assessed as bacterial growth inhibition at >=100 uM. Format: functional, organism-based. The settings on record: Salmonella enterica subsp. enterica serovar Typhimurium.
The test system of assay [4] is Salmonella typhimurium. The assay is described as follows: Antibacterial activity against Salmonella typhimurium ATCC 14028 assessed as bacterial growth inhibition at >= 50 uM. The settings on record: Salmonella enterica subsp. enterica serovar Typhimurium. It is filed as functional, organism-based.
For assay [5], the system named is Salmonella typhimurium. The assay is described as follows: Antibacterial activity against Salmonella typhimurium ATCC 14028 assessed as bacterial growth inhibition at >=12.5 uM. The settings on record: Salmonella enterica subsp. enterica serovar Typhimurium. It is filed as functional, organism-based.
In assay [6] the test system is Salmonella typhimurium. Nature of the assay: Antibacterial activity against Salmonella typhimurium ATCC 14028 infected in 129X1/SvJ NRAMP +/+ mouse gallstone model assessed as reduction in bacterial burden in gallblader at 5 mg/kg/day, ip administered for 5 to 15 consecutive days of post infection and measured on day 15 in presence of 4 mg/kg/day ciprofloxacin. Format: functional, organism-based. The settings on record: Salmonella enterica subsp. enterica serovar Typhimurium, time 10.0 day. The method in brief: (§1)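 129X1/SvJ NRAMP+/+ mice given a lithogenic diet (chow plus 1% cholesterol, 0.5% cholic acid) for 8 weeks. Infected i.p. with ~10^3 CFU in 200 μL PBS. Treated daily i.p. on days 5–15 post-infection; vehicle 5% DMSO in PBS. Day 15: gallbladder, liver and spleen homogenized in 1 mL PBS, serially diluted and plated on LB agar (37 °C, 16 h) for CFU counts. One-way ANOVA with Tukey correction.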

Assay [7] relates to Salmonella typhimurium. Nature of the assay: Antibacterial activity against Salmonella typhimurium ATCC 14028 infected in 129X1/SvJ NRAMP +/+ mouse gallstone model assessed as reduction in bacterial burden in spleen at 5 mg/kg/day, ip administered for 5 to 15 consecutive days of post infection and measured on day 15 in presence of 4 mg/kg/day ciprofloxacin. It is filed as functional, organism-based. The settings on record: Salmonella enterica subsp. enterica serovar Typhimurium, time 10.0 day. An outline of the steps: as §1

Assay [8] concerns Salmonella typhimurium. The assay is described as follows: Antibacterial activity against Salmonella typhimurium ATCC 14028 infected in 129X1/SvJ NRAMP +/+ mouse gallstone model assessed as reduction in bacterial burden in liver at 5 mg/kg/day, ip administered for 5 to 15 consecutive days of post infection and measured on day 15 in presence of 4 mg/kg/day ciprofloxacin. Format: functional, organism-based. The settings on record: Salmonella enterica subsp. enterica serovar Typhimurium, time 10.0 day. The method in brief:
as §1

Assay [9] deals with Salmonella typhimurium. The assay is described as follows: Antibacterial activity against Salmonella typhimurium ATCC 14028 infected in 129X1/SvJ NRAMP +/+ mouse gallstone model assessed as log reduction in bacterial burden in gallblader at 5 mg/kg/day, ip administered for 5 to 15 consecutive days of post infection and measured on day 15 in presence of 1 mg/kg/day ciprofloxacin. Format: functional, Salmonella enterica subsp. enterica serovar Typhimurium. The settings on record: time 10 day. The method in brief: as §1

Broadly, the IC50 is the concentration needed to halve the response being measured. For orientation: EC50 means the concentration giving half of the maximal effect.

Calls of active or inactive are those of the source. No cut-off for these calls is given here.

Turning to `CN(Cc1ccsc1)CC1CCN(Cc2ccc(Br)cc2)CC1`, in the assay on Salmonella typhimurium [1], the IC50 is 8.5 µM. The concentration for a half-maximal effect (EC50) with Salmonella typhimurium [2] stood at 127 µM.
Turning to `CN(Cc1ccsc1)CC1CCN(CCc2cc(Br)cc(Br)c2)CC1`, the IC50 in the assay with Salmonella typhimurium [1] worked out at 3.4 µM. Besides, the EC50 in the assay on Salmonella typhimurium [2] amounted to 42 µM. In addition, in the assay on Salmonella typhimurium [3], the “growth inhibition (GI)” value was “Active”.
For the molecule `CN(Cc1ccsc1)CC1CCN(Cc2cc(Cl)ccc2Cl)CC1`, the IC50 in the assay with Salmonella typhimurium [1] was 15.8 µM. Besides, the EC50 in the assay on Salmonella typhimurium [2] came to 196 µM.
In the same order, the values of `CN(Cc1ccsc1)CC1CCN(Cc2ccc(I)cc2)CC1` are 5.7 µM and 77 µM.
Consider `CN(Cc1ccsc1)CC1CCN(Cc2c(F)cccc2F)CC1`, for which the IC50 in the assay on Salmonella typhimurium [1] was > 200 µM. In the assay on Salmonella typhimurium [2], the EC50 was > 12000 µM. In the assay with Salmonella typhimurium [3], the “growth inhibition (GI)” value is “Active”.
As for `CN(Cc1ccsc1)CC1CCN(CCc2cccc(F)c2)CC1`, the IC50 with Salmonella typhimurium [1] worked out at 6.9 µM. Also, the 50% effective concentration (EC50) in the assay with Salmonella typhimurium [2] came out at 388 µM.
For `CN(Cc1ccsc1)CC1CCN(Cc2ccc(Br)c(Br)c2)CC1` the same measures were 11.9 µM and 32 µM.
In the same order, the values of `CN(Cc1ccsc1)CC1CCN(CCc2ccc(Br)cc2)CC1` are 3 µM and 57 µM.
In the same order, the values of `CN(Cc1ccsc1)CC1CCN(CCc2c(F)cccc2F)CC1` are 6.3 µM and 138 µM.
`CN(Cc1ccsc1)CC1CCN(CCc2ccc(Cl)c(Cl)c2)CC1`: the half-maximal inhibitory concentration (IC50) with Salmonella typhimurium [1] came to 1.4 µM. In addition, the “growth inhibition (GI)” value in the assay with Salmonella typhimurium [4] is “Active”. Further, in the assay with Salmonella typhimurium [2], the concentration giving a half-maximal response (EC50) turned out to be 45 µM.
In the case of `CN(Cc1ccsc1)CC1CCN(Cc2ccccc2C(F)(F)F)CC1`, the 50% inhibitory concentration (IC50) in the assay on Salmonella typhimurium [1] stood at 20.9 µM. Moreover, the EC50 with Salmonella typhimurium [2] is 140 µM. Further, the “growth inhibition (GI)” value in the assay on Salmonella typhimurium [3] was “Active”.
For `CN(Cc1ccsc1)CC1CCN(CCc2cccc(Br)c2)CC1` the same measures were 3.6 µM, 83 µM and “Active”.
For the molecule `CN(Cc1ccsc1)CC1CCN(Cc2ccccc2F)CC1`, the IC50 in the assay with Salmonella typhimurium [1] stood at 8.8 µM. Moreover, the EC50 in the assay with Salmonella typhimurium [2] is 125 µM.
Regarding `CN(Cc1ccsc1)CC1CCN(CCc2ccc(Br)c(Br)c2)CC1`, the “growth inhibition (GI)” value with Salmonella typhimurium [5] was “Active”. Further, the result in the assay on Salmonella typhimurium [6], in the assay on Salmonella typhimurium [7] and with Salmonella typhimurium [8] was Active. For the same molecule, the “log(activity)” value in the assay on Salmonella typhimurium [9] was 4.5.
On to `CN(Cc1ccsc1)CC1CCN(CCc2ccc(F)c(F)c2)CC1`, for which the concentration for half-maximal inhibition (IC50) in the assay on Salmonella typhimurium [1] amounted to 3 µM. Further, in the assay on Salmonella typhimurium [2], the EC50 worked out at 87 µM.
For `CN(Cc1ccsc1)CC1CCN(Cc2ccc(Cl)cc2)CC1` the same measures were 5.9 µM and 934 µM.
In the same order, the values of `CN(Cc1ccsc1)CC1CCN(CCc2ccc(F)cc2)CC1` are 16.8 µM and 235 µM.
In the same order, the values of `CN(Cc1ccsc1)CC1CCN(CCCc2ccccc2Cl)CC1` are 5.4 µM and 59 µM.
For the molecule `CN(Cc1ccsc1)CC1CCN(Cc2cccc(Br)c2)CC1`, the IC50 in the assay on Salmonella typhimurium [1] stood at 6.5 µM. Besides, the EC50 in the assay on Salmonella typhimurium [2] was determined as 142 µM.
For `CN(Cc1ccsc1)CC1CCN(CCCc2ccccc2F)CC1` the same measures were 11.5 µM and 221 µM.
With `CN(Cc1ccsc1)CC1CCNCC1`, the IC50 in the assay with Salmonella typhimurium [1] turned out to be 138 µM. Moreover, the EC50 in the assay on Salmonella typhimurium [2] stood at 442 µM.
As to `CN(Cc1ccsc1)CC1CCN(CCc2cc(F)cc(F)c2)CC1`, the IC50 with Salmonella typhimurium [1] is > 200 µM. Moreover, the “growth inhibition (GI)” value with Salmonella typhimurium [4] was “Active”. Further, the EC50 in the assay on Salmonella typhimurium [2] is > 12000 µM.
For `CN(Cc1ccsc1)CC1CCN(CCc2ccc(I)cc2)CC1` the same measures were 2.6 µM, “Active” and 89 µM.
In the case of `CN(Cc1ccsc1)CC1CCN(CCc2cccc(-c3ccccc3)c2)CC1`, the “growth inhibition (GI)” value in the assay with Salmonella typhimurium [5] is “Active”. Further, the IC50 in the assay on Salmonella typhimurium [1] was determined as 1.8 µM. Besides, the EC50 in the assay with Salmonella typhimurium [2] came to 31 µM.
On to `CN(Cc1ccsc1)CC1CCN(CCc2cccc3ccccc23)CC1`, for which the IC50 with Salmonella typhimurium [1] worked out at 2.5 µM. Also, the “growth inhibition (GI)” value in the assay on Salmonella typhimurium [4] was “Active”. Also, the EC50 with Salmonella typhimurium [2] came out at 28 µM.
For `CN(Cc1ccsc1)CC1CCN(CCc2ccccc2)CC1`, the IC50 with Salmonella typhimurium [1] stood at 21.2 µM. Besides, the EC50 in the assay with Salmonella typhimurium [2] is > 12000 µM.
In the same order, the values of `CN(Cc1ccsc1)CC1CCN(CCc2ccccc2Br)CC1` are 7.2 µM and 308 µM.
